The list is not random: actives were taken first. Their share in the collection is about 1.2%.
Diaphorase inh: diaphorase inhibitors and chemical oxidizers, primary screen, counter-screen for diaphorase-coupled primary assays, biochemical, uHTS, resorufin fluorescence | diaphorase resazurin-to-resorufin fluorescence, NADH, 16 min; bacterial (C. kluyveri) enzyme, not human | 190,000 tested, 0.69% active | inhibition, % at 20 µM;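 active = primary screen inhibition at 20 µM above a set limit, cut at about 50% in these data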;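 also: plate controls were DMSO with full reaction for no effect and wells lacking NADH for full effect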
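Test system: diaphorase enzyme from Clostridium kluyveri; amount: diaphorase at 0.14 U/mL in enzyme working solution; detection: fluorescence of resorufin formed from resazurin, Ex 544/Em 590 nm; times: reaction incubation of 16 min at room temperature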
G6PDH counter: L. mesenteroides G6PDH inhibitors, counter-screen for G6PDH-coupled screening assays, biochemical, Leuconostoc mesenteroides enzyme. 200,000 tested, 0.12% active. Purified L. mesenteroides G6PDH, diaphorase/resazurin coupled fluorescence, 45 min. inhibition, % at 5 µM. glucose-6-phosphate dehydrogenase [Leuconostoc mesenteroides]; in the data active = inhibition above about 50%
HKDC1 inhibitor: HKDC1 hexokinase inhibitors, primary screen, biochemical, fluorescence, uHTS; inhibition, % at 20 µM; Q2TB90; recombinant HKDC1, G6PDH/diaphorase resazurin coupled fluorescence; AID 493160, 2011; 340,000 tested, 0.16% active;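 active = inhibition above about 35% when tested at 20 µM, limit read from the data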;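 also: plate controls were DMSO wells with enzyme for no effect and DMSO wells lacking enzyme for full effect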
Target sequence (Q2TB90 whole entry, looked up): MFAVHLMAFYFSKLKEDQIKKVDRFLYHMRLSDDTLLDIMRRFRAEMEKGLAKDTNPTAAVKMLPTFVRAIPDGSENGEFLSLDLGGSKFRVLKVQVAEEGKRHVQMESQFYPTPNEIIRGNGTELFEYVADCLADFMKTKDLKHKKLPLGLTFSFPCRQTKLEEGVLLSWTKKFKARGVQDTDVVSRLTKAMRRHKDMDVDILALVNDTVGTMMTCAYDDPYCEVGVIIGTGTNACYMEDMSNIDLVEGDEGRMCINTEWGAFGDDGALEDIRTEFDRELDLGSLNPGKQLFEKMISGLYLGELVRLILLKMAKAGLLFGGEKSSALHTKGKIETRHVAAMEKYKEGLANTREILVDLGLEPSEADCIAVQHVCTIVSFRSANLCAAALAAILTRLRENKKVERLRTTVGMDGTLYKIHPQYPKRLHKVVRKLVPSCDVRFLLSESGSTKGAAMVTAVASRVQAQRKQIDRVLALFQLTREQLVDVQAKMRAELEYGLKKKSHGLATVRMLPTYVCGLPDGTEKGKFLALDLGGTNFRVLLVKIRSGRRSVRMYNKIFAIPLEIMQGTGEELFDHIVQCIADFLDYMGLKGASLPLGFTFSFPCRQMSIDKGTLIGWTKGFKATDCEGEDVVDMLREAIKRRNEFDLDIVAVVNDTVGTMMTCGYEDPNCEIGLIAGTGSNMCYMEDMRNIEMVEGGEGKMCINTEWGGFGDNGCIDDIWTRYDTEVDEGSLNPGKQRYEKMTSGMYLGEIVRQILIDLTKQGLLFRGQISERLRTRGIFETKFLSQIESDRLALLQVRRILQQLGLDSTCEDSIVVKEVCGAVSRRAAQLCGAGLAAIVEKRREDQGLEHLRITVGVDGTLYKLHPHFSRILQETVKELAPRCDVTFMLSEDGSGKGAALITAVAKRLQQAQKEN
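Test system: Recombinant HKDC1 (HK5) hexokinase enzyme, produced in-house | Input: HKDC1 at 5 µg/mL | Buffer or medium: Tris pH 8.0 buffer with MgCl2, Tween-20, BSA, BME | Schedule: 90 min reaction incubation at room temperature, dark | Technique: Resazurin-to-resorufin fluorescence via G6PDH and diaphorase coupling, 525/613 nm | Controls: DMSO wells with and without enzyme mix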
PfG6PD inh: PfG6PD enzyme inhibitors, primary screen, biochemical, fluorescence intensity, uHTS | PfGluPho enzyme, NADPH resazurin-diaphorase fluorescence | AID 504690, 2011 | 350,000 tested, 0.78% active | glucose-6-phosphate dehydrogenase-6-phosphogluconolactonase (Plasmodium falciparum 3D7) | inhibition, % at 20 µM;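 active = inhibition reaching at least a set limit at 20 µM in the primary screen, cut at about 59% in these data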;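 also: 0% = DMSO wells with substrate and 100% = DMSO wells lacking glucose-6-phosphate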
Diaph act CS: compounds boosting diaphorase resazurin reduction – biochemical, uHTS, resorufin fluorescence, counter-screen for diaphorase-coupled primary assays, primary screen; 190,000 tested, 0.005% active; AID 1229, 2008; Diaphorase/resazurin coupled assay, 16 min; hits give high values; 1 = vehicle wells, 0 = NADH-free wells; activation factor at 20 µM;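 active = diaphorase activity raised at least twofold by the compound at 20 µM; inactive = activation factor below 2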
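Material: Purified diaphorase enzyme from Clostridium kluyveri | Buffer or medium: 50 mM HEPES pH 7.4 with 4.542 mM MgCl2, 0.005% Tween 20 | Times: 16 min enzyme reaction, ambient temperature | Signal: Red resorufin fluorescence at 544/590 nm excitation/emission | Measure: Increased resorufin signal from activators or reducing compounds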
PfG6PD confirm: PfG6PD inhibitors, hit retest, confirmation, biochemical, fluorescence intensity, single concentration; shares compounds with PfG6PD inh; recombinant PfGluPho, NADPH-diaphorase-resazurin fluorescence; inhibition, % at 20 µM; 2,400 tested, 34% active; AID 504753, 2011;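 active = inhibition of at least 50% at 20 µM in any single replicate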;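 also: 0% = DMSO with substrate and 100% = DMSO lacking glucose-6-phosphate substrate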
Diaph ctr 10uM: diaphorase inhibitors and chemical oxidizers, confirmation, counter-screen for P. falciparum G6PD inhibitor project, biochemical, fluorescence intensity, 10 µM NADPH; shares compounds with PfG6PD inh; diaphorase-coupled resazurin reduction, NADPH 10 uM; inhibition, % at 20 µM; 820 tested, 39% active; AID 504862, 2011;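 active = average inhibition reaching 50% or more with the compound at 20 µM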;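 also: resorufin red fluorescence formed as diaphorase reduces resazurin using NADPH; 0% = DMSO with enzyme and 100% = DMSO without enzyme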
Diaph ctr 30uM: diaphorase inhibitors and chemical oxidizers, confirmation, counter-screen for P. falciparum G6PD inhibitor project, biochemical, fluorescence intensity, 30 µM NADPH | 820 tested, 29% active | inhibition, % at 20 µM | Diaphorase/resazurin coupled assay, resorufin fluorescence | AID 504863, 2011 | shares compounds with PfG6PD inh;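 active = inhibition averaging 50% or more, tested at 20 µM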;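 also: 0% = DMSO with enzyme and 100% = DMSO wells lacking diaphorase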
Numbers without * were called inactive; x = no result shown.

SMILES	Diaphorase inh	G6PDH counter	HKDC1 inhibitor	PfG6PD inh	Diaph act CS	PfG6PD confirm	others
Cc1cccc(NC(=O)c2sc3nc(-c4ccccc4)cn3c2C)n1	9.5	-53.4	-7.0	61.0*	0.9	10.9
CCCn1c(=O)c(C(=O)NNS(=O)(=O)c2ccc(Cl)cc2)c(O)c2ccccc21	16.8	2.5	-2.0	-9.1	0.8	x
CC(OC(=O)c1ccc(CN2CCCC2=O)cc1)C(=O)Nc1ccc(Cl)cc1 (stereo unspecified)	x	x	-1.4	-8.1	x	x
COc1cccc(CNc2ccc3[nH]c(=O)[nH]c3c2)c1OCc1ccccc1Cl	x	x	14.9	65.4*	x	49.8*	Diaph ctr 10uM=-2.9;Diaph ctr 30uM=0.2
Cc1ccc(NC(=O)NC(=O)CN2CCN(c3ccc(O)cc3)CC2)c(C)c1	x	x	11.5	72.2*	x	39.8
COC1C=CC(CNC(=O)c2cc3c(=O)n4cccc(C)c4nc3n2C)(OC)O1 (stereo unspecified)	5.7	1.6	0.3	79.5*	0.9	-7.0
COc1ccc(CNC(=O)c2sc(=S)n(-c3ccccc3)c2N)cc1	x	x	-6.4	60.7*	x	41.3
CCOc1ccc(-n2c(N)c(C(=O)NCc3ccco3)sc2=S)cc1	17.2	9.4	-1.6	85.4*	0.8	30.6
COCC(=O)N/N=C/c1ccc(Sc2nc3ccccc3s2)o1	12.9	1.7	1.3	59.5*	0.9	21.1
O=C1COc2ccc(C(=O)COC(=O)/C=C/c3ccc(Br)o3)cc2N1	x	x	21.1	10.7	x	x
COCCN(Cc1nc2ccccc2c(=O)[nH]1)C(=O)COc1c(C)cc(Cl)cc1C	x	x	2.8	72.4*	x	34.8
CCn1nnnc1SCC(=O)Nc1ccc(F)cc1	x	x	-4.9	-4.5	x	x
Cc1ccc(O)c(CP(=O)(c2ccccc2)c2ccccc2)c1	6.7	13.9	-4.9	13.6	0.9	x
Cc1ccc(C(=O)COC(=O)c2c(C)cc(=O)oc2C)cc1[N+](=O)[O-]	44.4	8.2	9.1	66.7*	0.6	-13.5
COc1ccc(-c2cc3ccccc3cn2)cc1	x	x	-0.1	59.5*	x	9.1
O=S(c1ccccc1O)S(=O)c1ccccc1O (stereo unspecified)	x	x	-2.2	93.7*	x	74.8*	Diaph ctr 10uM=-15.0;Diaph ctr 30uM=-9.3
CC(CCc1ccccc1)NC(=O)CN1CCN(Cc2ccccc2)C1=O (stereo unspecified)	21.1	3.7	-6.0	3.8	0.8	x
O=C(CCc1ccc(S(=O)(=O)N2CCOCC2)cc1)N/N=C/c1ccc(O)c(O)c1O	70.9*	10.0	22.9	67.8*	0.3	60.4*	Diaph ctr 10uM=33.2;Diaph ctr 30uM=42.6
CCOC(=O)c1c(C)n(C)c2cc(OCCN(CC)CC)ccc12	17.7	2.3	0.3	-10.9	0.8	x
Cn1c(=O)[nH]c(=O)c2c1nc(SCCN1CCCCC1)n2CCCc1ccccc1	11.8	-0.7	0.0	76.8*	0.9	62.7*	Diaph ctr 10uM=6.2;Diaph ctr 30uM=-5.2
O=C(Nc1ccc2c(c1)OCCO2)c1cc2ccccc2o1	18.7	-0.9	-9.4	72.3*	0.8	28.4
CSCCC(=O)N1CCN(CC(=O)N2CCCC2)CC1	x	x	-5.7	0.3	x	x
Cc1ccccc1OCc1nc2ccc(S(=O)(=O)N3CCOCC3)cc2[nH]1	11.0	11.3	-15.6	63.8*	0.9	28.3
Cc1ccc(O)c(NC2=C(Cl)C(=O)N(Cc3ccccc3)C2=O)c1	50.9*	11.8	3.0	84.9*	0.5	29.6
O=C(CNC(=O)c1ccccc1Br)Nc1cccc(S(=O)(=O)Nc2ccccc2Cl)c1	x	x	-1.9	1.5	x	x
SMILES	Diaphorase inh	G6PDH counter	HKDC1 inhibitor	PfG6PD inh	Diaph act CS	PfG6PD confirm	others
CCCc1cc(=O)[nH]c(SCC(=O)NC2CCCc3ccccc32)n1 (stereo unspecified)	x	x	2.1	64.2*	x	28.9
COc1cccc(C(=O)Nc2nnc(S(=O)(=O)N(C)Cc3ccc(F)cc3)s2)c1	x	x	-0.4	80.1*	x	48.4
CCCCNC(=O)c1cn(CC(C)C)c(=O)c2c1c1ccccc1n2C	x	x	1.4	3.5	x	x
O=C(CSc1nccc(-c2cccs2)n1)Nc1cccc(Cl)c1Cl	x	x	-0.1	8.1	x	x
O=S(=O)(Nc1ccc(Cl)cc1)c1ccc(N2CCOCC2)c(NC(=S)NCCN2CCOCC2)c1	7.8	17.0	-4.5	69.2*	0.9	63.1*	Diaph ctr 10uM=-11.3;Diaph ctr 30uM=-2.2
Cc1c(C(=O)N2CCCCCC2)c(S(=O)(=O)NCc2ccccc2Cl)c(C)n1C	x	x	-5.6	2.4	x	x
O=C(CCC(=O)Nc1ccc(Cl)cc1Cl)N/N=C/c1ccc([N+](=O)[O-])o1	25.2	19.1	-0.1	61.6*	0.7	45.1
Cc1csc(NC(=O)[C@@H]2CCCN2C(=O)c2cccs2)n1	10.3	-0.8	-11.3	-1.4	0.9	x
COCc1ccc(O)c2ncccc12	29.8	44.5	-4.8	-31.8	0.7	x
NC(=S)N/N=C/c1ccc(-n2nncc2-c2ccc(Cl)cc2)cc1	x	x	7.6	72.7*	x	22.0
c1csc(-c2nc3nc4ccccc4nc3n2Cc2ccc3c(c2)OCO3)c1	21.1	-50.2	8.7	71.9*	0.8	35.0
O=C(CN(C(=O)c1csnn1)c1ccccc1F)NCc1ccccc1	x	x	0.9	0.2	x	x
CCCOc1ccc(/C=C/C(=O)Nc2ccc([N+](=O)[O-])cc2)cc1	19.8	12.8	-0.4	24.1	0.8	x
Oc1cccc(Nc2nc(-c3ccccc3)nc3ccccc23)c1	x	x	-3.5	12.9	x	x
CCN(C(=O)CN1CCN(c2ccc(O)cc2)CC1)c1c(N)n(Cc2ccccc2)c(=O)[nH]c1=O	33.7	14.7	10.0	73.1*	0.7	35.6
Cc1ccc(/C=C/C(=O)N2CC(C)CC(C)C2)o1 (stereo unspecified)	16.4	3.7	11.8	72.0*	0.8	29.1
Cc1ccc(/C=C/C(=O)Nc2sc(C)c(C)c2C(=O)OC(C)C)o1	0.0	0.2	-4.2	59.7*	1	2.6
N/C(=N\OC(=O)CCCOc1ccccc1)c1cccc([N+](=O)[O-])c1	21.2	-2.8	-3.3	2.4	0.8	x
